# Several values for one entry are separate records, joined by “and”; a condition that tells them apart may be missing. Equal values may be shown once.
# What was measured:
# Design in all cases: scale not given: the % may be the effect or the level left
# HepG2 [1] = assay: Inhibition of fatty acid synthesis in HepG2 cells was measured at 300 uM concentration.; assay type: functional, Homo sapiens
# Procedure, shortened: (§1)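 Compounds were applied to HepG2 cells as their γ-lactone prodrugs. De novo cholesterol synthesis, fatty acid synthesis and cellular ATP levels were each expressed as % of control. Significance was marked at p < 0.001.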
# HepG2 [2] = assay: Inhibition of ATP levels in HepG2 cells was measured at 1000 uM concentration.; assay type: functional, Homo sapiens; procedure, shortened: as §1
# HepG2 [3] = assay: Inhibition of ATP levels in HepG2 cells was measured at 300 uM concentration.; assay type: functional, Homo sapiens; procedure, shortened: as §1
# HepG2 [4] = assay: Inhibition of cholesterol synthesis in HepG2 cells was measured at 1000 uM concentration.; assay type: functional, Homo sapiens; procedure, shortened: as §1
# HepG2 [5] = assay: Inhibition of cholesterol synthesis in HepG2 cells was measured at 300 uM concentration.; assay type: functional, Homo sapiens; procedure, shortened: as §1
# HepG2 [6] = assay: Inhibition of fatty acid synthesis in HepG2 cells was measured at 1000 uM concentration.; assay type: functional, Homo sapiens; procedure, shortened: as §1
# HepG2 [7] = assay: Inhibition of fatty acid synthesis in HepG2 cells was measured at 100 uM concentration.
# HepG2 [8] = assay: Inhibition of cholesterol synthesis in HepG2 cells was measured at 100 uM concentration.
# HepG2 [9] = assay: Inhibition of fatty acid synthesis in HepG2 cells was measured at 5 uM concentration.; assay type: functional, Homo sapiens; procedure, shortened: as §1
# HepG2 [10] = assay: Inhibition of ATP levels in HepG2 cells was measured at 15 uM concentration.; assay type: functional, Homo sapiens; procedure, shortened: as §1
# HepG2 [11] = assay: Inhibition of cholesterol synthesis in HepG2 cells was measured at 30 uM concentration.; assay type: functional, Homo sapiens; procedure, shortened: as §1
# HepG2 [12] = assay: (§2) Inhibition of fatty acid synthesis in HepG2 cells was measured at 15 uM concentration.; assay type: functional, Homo sapiens; procedure, shortened: as §1
# HepG2 [13] = assay: Inhibition of ATP levels in HepG2 cells was measured at 30 uM concentration.; assay type: functional, Homo sapiens; procedure, shortened: as §1
# HepG2 [14] = assay: Inhibition of cholesterol synthesis in HepG2 cells was measured at 15 uM concentration.; assay type: functional, Homo sapiens; procedure, shortened: as §1
# HepG2 [15] = assay: Inhibition of cholesterol synthesis in HepG2 cells was measured at 5 uM concentration.; assay type: functional, Homo sapiens; procedure, shortened: as §1
# HepG2 [16] = assay: as §2; assay type: functional, Homo sapiens; procedure, shortened: as §1; remark: listed apart in the source
# HepG2 [17] = assay: Inhibition of fatty acid synthesis in HepG2 cells was measured at 30 uM concentration.; assay type: functional, Homo sapiens; procedure, shortened: as §1
# HepG2 [18] = assay: Inhibition of ATP levels in HepG2 cells was measured at 1 uM concentration.; assay type: functional, Homo sapiens; procedure, shortened: as §1
# HepG2 [19] = assay: Inhibition of ATP levels in HepG2 cells was measured at 10 uM concentration.; assay type: functional, Homo sapiens; procedure, shortened: as §1
# HepG2 [20] = assay: Inhibition of ATP levels in HepG2 cells was measured at 3 uM concentration.; assay type: functional, Homo sapiens; procedure, shortened: as §1
# HepG2 [21] = assay: Inhibition of cholesterol synthesis in HepG2 cells was measured at 10 uM concentration.; assay type: functional, Homo sapiens; procedure, shortened: as §1
# HepG2 [22] = assay: Inhibition of cholesterol synthesis in HepG2 cells was measured at 3 uM concentration.; assay type: functional, Homo sapiens; procedure, shortened: as §1
# HepG2 [23] = assay: Inhibition of fatty acid synthesis in HepG2 cells was measured at 3 uM concentration.; assay type: functional, Homo sapiens; procedure, shortened: as §1
# HepG2 [24] = assay: Inhibition of fatty acid synthesis in HepG2 cells was measured at 10 uM concentration.; assay type: functional, Homo sapiens; procedure, shortened: as §1
structure (smiles),measurement,setting,value
O=C(O)C[C@@](O)(C(=O)O)[C@H](O)C(=O)O,Control,HepG2 [1],79%
same,Control,HepG2 [2],104%
same,Control,HepG2 [3],103%
same,Control,HepG2 [4],15%
same,Control,HepG2 [5],40%
same,Control,HepG2 [6],57%
same,Control,HepG2 [7],87%
same,Control,HepG2 [8],110%
O=C(O)C[C@@]1(O)C[C@@H](CCCCCCc2ccc(Cl)cc2Cl)OC1=O (stereo in doubt; (+)-77),Control,HepG2 [9],113%
same,Control,HepG2 [10],100%
same,Control,HepG2 [11],11%
same,Control,HepG2 [12],69%
same,Control,HepG2 [13],99%
same,Control,HepG2 [14],52% and 41%
same,Control,HepG2 [15],95%
same,Control,HepG2 [16],81%
same,Control,HepG2 [17],25%
O=C(O)[C@H](O)[C@@]1(O)C[C@@H](CCCCCCc2ccc(Cl)cc2Cl)OC1=O,Control,HepG2 [18],103%
same,Control,HepG2 [19],106%
same,Control,HepG2 [20],100%
same,Control,HepG2 [21],86%
same,Control,HepG2 [22],69%
same,Control,HepG2 [23],74%
same,Control,HepG2 [24],76%
